Measurements published in ChEMBL document CHEMBL1141487, “Alpha,Beta-cyclic-beta-benzamido hydroxamic acids: Novel oxaspiro[4.4]nonane templates for the discovery of potent, selective, orally bioavailable inhibitors of tumor necrosis factor-alpha converting enzyme (TACE)” (Bioorg Med Chem Lett, 2008).

Assays:
[1] = tested on: Blood; experiment: Inhibition of LPS-induced TNFalpha production in human whole blood; assay type: functional, tissue-based
[2] = Apparent permeability across human Caco-2 cells; assay type: ADME, cell-based
[3] = molecular target: T1, Interstitial collagenase (Homo sapiens, UniProt P03956); experiment: Inhibition of MMP1
T1 sequence (P03956 whole entry): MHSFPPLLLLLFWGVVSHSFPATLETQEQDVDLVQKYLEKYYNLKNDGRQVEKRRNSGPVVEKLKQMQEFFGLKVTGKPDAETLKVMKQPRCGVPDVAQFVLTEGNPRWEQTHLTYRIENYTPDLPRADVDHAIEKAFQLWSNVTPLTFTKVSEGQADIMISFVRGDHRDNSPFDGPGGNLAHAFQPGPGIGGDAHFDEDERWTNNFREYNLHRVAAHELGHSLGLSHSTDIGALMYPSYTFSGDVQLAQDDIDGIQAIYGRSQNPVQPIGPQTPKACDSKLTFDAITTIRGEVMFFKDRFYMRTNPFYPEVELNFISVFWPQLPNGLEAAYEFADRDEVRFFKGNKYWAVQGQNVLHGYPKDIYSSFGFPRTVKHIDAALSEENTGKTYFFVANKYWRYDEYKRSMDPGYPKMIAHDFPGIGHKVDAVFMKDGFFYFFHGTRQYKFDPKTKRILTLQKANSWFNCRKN

[4] = molecular target: 72 kDa type IV collagenase (Homo sapiens, UniProt P08253); experiment: Inhibition of MMP2
[5] = molecular target: Matrix metalloproteinase-9 (Homo sapiens, UniProt P14780); experiment: Inhibition of MMP9
[6] = Half life in Sprague-Dawley rat at 5 mg/kg, iv; assay type: ADME, organism-based; design: dose 5 mg/kg, route intravenous; details: in vivo
How it was run: (§1)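 Sprague–Dawley rats dosed 5 mg/kg iv and 5 mg/kg orally as n-in-1 cassette. Plasma levels measured by LC/MS/MS.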

[7] = Half life in Sprague-Dawley rat at 5 mg/kg, po; assay type: ADME, organism-based; design: dose 5 mg/kg, route oral; details: in vivo; how it was run: as §1
[8] = Clearance in Sprague-Dawley rat at 5 mg/kg, iv; assay type: ADME, organism-based; design: dose 5 mg/kg, route intravenous; details: in vivo; how it was run: as §1
[9] = Volume of distribution at steady state in Sprague-Dawley rat at 5 mg/kg, iv; assay type: ADME, organism-based; design: dose 5 mg/kg, route intravenous; details: in vivo, read-out: Vdss; how it was run: as §1
[10] = AUC in Sprague-Dawley rat at 5 mg/kg, iv; assay type: ADME, organism-based; design: dose 5 mg/kg, route intravenous; details: plasma; how it was run: as §1
[11] = Tmax in Sprague-Dawley rat at 5 mg/kg, po; assay type: ADME, organism-based; design: dose 5 mg/kg, route oral; details: in vivo; how it was run: as §1
[12] = AUC in Sprague-Dawley rat at 5 mg/kg, po; assay type: ADME, organism-based; design: dose 5 mg/kg, route oral; details: plasma; how it was run: as §1
[13] = Bioavailability in Sprague-Dawley rat at 5 mg/kg, po; assay type: ADME, organism-based; details: in vivo; how it was run: as §1
[14] = molecular target: Disintegrin and metalloproteinase domain-containing protein 17 (Sus scrofa, UniProt O77636)
[15] = Oral bioavailability in Beagle dog; assay type: ADME, organism-based, Canis lupus familiaris; details: in vivo
[16] = organism: Mus musculus; experiment: Inhibition of LPS-induced TNFalpha production in mouse endotoxemia model after 1 hr; assay type: functional
How it was run: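 Mice given lipopolysaccharide together with graded oral gavage doses of inhibitor at t = 0 h. Animals euthanized 1 h post-dose and whole blood taken by cardiac puncture. TNF-α measured in plasma. ED50 calculated from the dose–response.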

Disintegrin and metalloproteinase domain-containing protein 17, sequence (O77636 whole entry, the tested form may be a part): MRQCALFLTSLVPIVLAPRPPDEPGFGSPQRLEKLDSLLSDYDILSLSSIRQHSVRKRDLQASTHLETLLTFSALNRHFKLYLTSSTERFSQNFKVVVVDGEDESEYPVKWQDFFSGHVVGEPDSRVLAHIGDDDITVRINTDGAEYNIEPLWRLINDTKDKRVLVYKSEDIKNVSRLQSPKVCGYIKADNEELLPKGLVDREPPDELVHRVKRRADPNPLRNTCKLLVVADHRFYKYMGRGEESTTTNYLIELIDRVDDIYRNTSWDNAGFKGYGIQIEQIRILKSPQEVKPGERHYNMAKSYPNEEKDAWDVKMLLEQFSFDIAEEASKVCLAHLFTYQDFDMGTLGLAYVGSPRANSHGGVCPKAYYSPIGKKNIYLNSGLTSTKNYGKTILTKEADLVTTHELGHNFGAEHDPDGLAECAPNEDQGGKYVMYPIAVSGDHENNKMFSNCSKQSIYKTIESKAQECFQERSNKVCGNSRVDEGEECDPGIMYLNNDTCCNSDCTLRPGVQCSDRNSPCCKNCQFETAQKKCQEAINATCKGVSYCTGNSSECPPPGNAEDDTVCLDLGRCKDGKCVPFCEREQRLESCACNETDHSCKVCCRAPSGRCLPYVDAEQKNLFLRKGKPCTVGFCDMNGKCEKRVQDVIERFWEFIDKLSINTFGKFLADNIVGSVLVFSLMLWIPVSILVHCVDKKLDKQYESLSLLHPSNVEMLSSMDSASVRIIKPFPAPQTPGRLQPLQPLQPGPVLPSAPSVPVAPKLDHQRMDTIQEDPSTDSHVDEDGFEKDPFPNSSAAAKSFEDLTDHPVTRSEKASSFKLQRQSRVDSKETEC
Matrix metalloproteinase-9, sequence (P14780 whole entry): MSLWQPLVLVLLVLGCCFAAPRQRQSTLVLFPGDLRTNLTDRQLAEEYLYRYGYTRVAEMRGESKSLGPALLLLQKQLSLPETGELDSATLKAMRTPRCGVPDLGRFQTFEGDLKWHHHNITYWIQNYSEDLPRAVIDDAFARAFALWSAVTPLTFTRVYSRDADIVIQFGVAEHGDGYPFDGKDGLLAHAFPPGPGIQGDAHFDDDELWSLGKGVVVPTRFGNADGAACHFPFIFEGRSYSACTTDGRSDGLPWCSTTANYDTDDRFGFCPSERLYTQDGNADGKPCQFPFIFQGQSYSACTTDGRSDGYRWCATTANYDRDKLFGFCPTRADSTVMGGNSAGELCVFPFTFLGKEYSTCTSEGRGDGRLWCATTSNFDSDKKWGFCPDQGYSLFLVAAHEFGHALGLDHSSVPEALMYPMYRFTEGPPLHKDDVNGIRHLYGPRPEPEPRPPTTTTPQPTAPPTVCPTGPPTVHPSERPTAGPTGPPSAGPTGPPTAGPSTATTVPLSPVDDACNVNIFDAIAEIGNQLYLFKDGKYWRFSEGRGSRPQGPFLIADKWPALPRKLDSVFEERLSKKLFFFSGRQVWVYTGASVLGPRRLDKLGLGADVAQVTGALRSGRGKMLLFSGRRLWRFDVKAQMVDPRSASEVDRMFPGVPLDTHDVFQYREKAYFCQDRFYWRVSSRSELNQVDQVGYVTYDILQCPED
72 kDa type IV collagenase, sequence (P08253 whole entry): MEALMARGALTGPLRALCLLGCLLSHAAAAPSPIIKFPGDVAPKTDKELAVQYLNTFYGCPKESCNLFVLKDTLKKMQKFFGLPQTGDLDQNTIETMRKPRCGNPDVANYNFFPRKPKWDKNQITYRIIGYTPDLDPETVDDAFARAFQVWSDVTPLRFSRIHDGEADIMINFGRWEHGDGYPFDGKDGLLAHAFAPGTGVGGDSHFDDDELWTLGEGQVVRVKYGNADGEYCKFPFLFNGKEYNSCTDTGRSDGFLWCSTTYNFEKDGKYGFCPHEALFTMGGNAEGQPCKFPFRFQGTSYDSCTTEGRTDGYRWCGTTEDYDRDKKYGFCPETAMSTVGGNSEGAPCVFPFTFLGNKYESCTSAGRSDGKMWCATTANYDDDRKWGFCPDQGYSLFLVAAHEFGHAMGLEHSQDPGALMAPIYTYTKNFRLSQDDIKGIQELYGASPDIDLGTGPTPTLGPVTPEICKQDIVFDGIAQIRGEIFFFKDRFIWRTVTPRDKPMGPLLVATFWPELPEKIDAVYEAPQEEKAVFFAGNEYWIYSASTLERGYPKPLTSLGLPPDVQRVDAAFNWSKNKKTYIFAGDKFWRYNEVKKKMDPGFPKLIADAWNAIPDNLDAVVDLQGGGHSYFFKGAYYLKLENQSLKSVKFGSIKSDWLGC

| SMILES | IC50 [1] [µM] | Papp [2] [×10⁻⁶ cm/s] | Ki [3] [µM] | Ki [4] [µM] | Ki [5] [µM] | half-life [6] [h] | half-life [7] [h] | clearance [8] [mL/min/kg] | Vd [9] [L/kg] | AUC [10] [µM·h] | Tmax [11] [h] | AUC [12] [µM·h] | bioavailability [13] [%] | IC50 [14] [µM] | bioavailability [15] [%] | ED50 [16] [mg/kg] |
| --- | --- | --- | --- | --- | --- | --- | --- | --- | --- | --- | --- | --- | --- | --- | --- | --- |
| Cc1cc(COc2ccc(C(=O)N[C@@H]3C[C@]4(CCCO4)C[C@@H]3C(=O)NO)cc2)c2ccccc2n1 | 0.143 | 1.5 | > 4.95 | 1.92 | 1.25 | 6.9 | 1.9 | 13.3 | 1.4 | 10.9 | 0.25 | 3.85 | 35 | 0.001 | – | – |
| Cc1cc(COc2ccc(C(=O)N[C@@H]3C[C@@]4(CCCO4)C[C@@H]3C(=O)NO)cc2)c2ccccc2n1 | 0.108 | 5.7 | > 4.95 | 1.36 | 1.45 | 4.2 | 1.3 | 11.7 | 0.3 | 12.6 | 0.1 | 3.93 | 31 | 0.001 | 68 | 1 |
